Results reported in ChEMBL document CHEMBL1150273, “Aza-peptidyl Michael acceptors. A new class of potent and selective inhibitors of asparaginyl endopeptidases (legumains) from evolutionarily diverse pathogens” (J Med Chem, 2008).
The source made the active and inactive calls. The rule behind the calls is not given here.

Assays:
[1] = target: T1, Caspase-3 (Homo sapiens) (UniProt P42574); experiment: Inhibition of caspase 3 assessed as ratio of pseudo-first-order inhibition rate constant to inhibitor concentration
T1 sequence (whole entry): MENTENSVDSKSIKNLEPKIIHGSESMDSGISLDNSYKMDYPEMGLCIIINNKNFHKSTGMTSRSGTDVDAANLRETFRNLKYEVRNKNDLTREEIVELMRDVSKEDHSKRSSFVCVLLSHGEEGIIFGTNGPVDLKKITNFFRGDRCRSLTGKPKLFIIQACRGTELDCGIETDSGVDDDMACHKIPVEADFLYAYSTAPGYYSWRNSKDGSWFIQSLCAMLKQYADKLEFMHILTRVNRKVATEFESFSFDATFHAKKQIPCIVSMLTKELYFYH
How it was run: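 Caspase-3 (1 nM final) preactivated 10 min at 37 °C in 40 mM Pipes, 200 mM NaCl, 0.2% CHAPS, 20% sucrose mixed 1:1 with 20 mM DTT, pH 7.2; enzyme added to inhibitor plus Ac-Asp-Glu-Val-Asp-AMC; progress curves 20 min at 37 °C (ex 360, em 465 nm); duplicates; rates corrected for substrate (KM 9.7 µM).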

[2] = target: Lys-gingipain HG66 (Porphyromonas gingivalis) (UniProt P72197); experiment: Inhibition of Porphyromonas gingivalis gingipain K assessed as ratio of pseudo-first-order inhibition rate constant to inhibitor concentration
How it was run: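 Gingipain K diluted to 4.61 nM in 0.2 M Tris-HCl, 0.1 M NaCl, 5 mM CaCl2, 2 mM DTT, pH 8.0 and incubated with inhibitor (DMSO) at room temperature; aliquots taken at intervals into buffer with Suc-Ala-Phe-Lys-AMC; fluorescence at 465 nm; pseudo-first-order kinetics.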

[3] = target: T2, Calpain-1 catalytic subunit (Homo sapiens) (UniProt P07384); experiment: Inhibition of calpain 1 assessed as ratio of pseudo-first-order inhibition rate constant to inhibitor concentration
T2 sequence (whole entry): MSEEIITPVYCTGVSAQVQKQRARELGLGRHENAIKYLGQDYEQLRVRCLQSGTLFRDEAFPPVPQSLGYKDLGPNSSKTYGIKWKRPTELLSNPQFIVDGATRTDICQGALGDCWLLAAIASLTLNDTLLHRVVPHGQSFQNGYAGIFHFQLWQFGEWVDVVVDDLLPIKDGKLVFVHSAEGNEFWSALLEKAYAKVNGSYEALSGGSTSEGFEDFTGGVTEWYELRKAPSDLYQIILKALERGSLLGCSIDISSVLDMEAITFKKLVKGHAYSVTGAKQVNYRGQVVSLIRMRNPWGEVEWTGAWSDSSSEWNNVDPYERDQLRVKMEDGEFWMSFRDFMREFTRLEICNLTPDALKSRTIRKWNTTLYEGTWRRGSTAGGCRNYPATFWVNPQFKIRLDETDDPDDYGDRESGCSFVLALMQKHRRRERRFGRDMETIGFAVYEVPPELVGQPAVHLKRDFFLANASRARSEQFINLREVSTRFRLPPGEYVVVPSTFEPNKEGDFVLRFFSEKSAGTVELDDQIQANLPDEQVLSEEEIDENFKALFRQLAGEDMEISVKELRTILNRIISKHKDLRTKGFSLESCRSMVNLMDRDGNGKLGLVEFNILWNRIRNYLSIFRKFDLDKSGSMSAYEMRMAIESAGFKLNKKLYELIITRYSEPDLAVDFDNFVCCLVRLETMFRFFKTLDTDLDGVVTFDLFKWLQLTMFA

[4] = target: Caspase-8 (Homo sapiens) (UniProt Q14790); experiment: Inhibition of caspase 8 assessed as ratio of pseudo-first-order inhibition rate constant to inhibitor concentration
How it was run: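 Caspase-8 at 50 nM final, assayed in the same Pipes/NaCl/CHAPS/sucrose/DTT buffer, pH 7.2, 37 °C with Ac-Asp-Glu-Val-Asp-AMC by the progress curve method; inhibitor stocks 5 × 10^-3 to 2.42 × 10^-6 M in DMSO; rates corrected for substrate using KM 6.79 µM.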

[5] = target: T3, Clostripain (Clostridium histolyticum) (UniProt P09870); experiment: Inhibition of sClostridium histolyticum clostripain assessed as ratio of pseudo-first-order inhibition rate constant to inhibitor concentration; conditions: Hathewaya histolytica
T3 sequence (whole entry): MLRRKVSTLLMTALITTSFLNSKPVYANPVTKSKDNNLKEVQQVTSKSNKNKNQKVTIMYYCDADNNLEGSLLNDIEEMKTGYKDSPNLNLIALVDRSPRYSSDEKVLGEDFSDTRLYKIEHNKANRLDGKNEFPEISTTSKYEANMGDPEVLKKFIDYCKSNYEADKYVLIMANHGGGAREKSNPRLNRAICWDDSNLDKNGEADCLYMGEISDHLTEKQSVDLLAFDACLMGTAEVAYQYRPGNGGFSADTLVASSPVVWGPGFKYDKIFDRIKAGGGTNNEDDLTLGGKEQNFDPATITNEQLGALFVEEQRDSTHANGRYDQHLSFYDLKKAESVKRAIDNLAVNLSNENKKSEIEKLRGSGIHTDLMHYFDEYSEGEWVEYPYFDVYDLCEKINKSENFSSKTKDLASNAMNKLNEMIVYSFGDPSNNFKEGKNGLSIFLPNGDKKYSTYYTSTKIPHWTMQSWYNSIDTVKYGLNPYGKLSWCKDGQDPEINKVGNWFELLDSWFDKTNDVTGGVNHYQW
How it was run: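 Clostripain activated in 8 mM DTT, then incubated with inhibitor (DMSO) in 20 mM Tris-HCl, 10 mM CaCl2, 0.005% Brij 35, 2 mM DTT, pH 7.6; aliquots taken at intervals into buffer with Cbz-Phe-Arg-AMC; fluorescence at 465 nm; pseudo-first-order kinetics.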

[6] = Inhibition of Trichomonas vaginalis G3 AE1 expressed in Pichia pastoris after 20 mins
How it was run: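 Recombinant AE zymogens expressed in Pichia pastoris; SmAE and TvAE1 autoactivated in 0.5 M sodium acetate, 4 mM DTT, pH 4.5, 37 °C, 3 h to overnight; IrAE used without activation. Buffer 0.1 M citrate phosphate, 4 mM DTT, pH 6.8 (SmAE, TvAE1) or pH 5.5 (IrAE). Inhibitor 2.0–0.0002 µM final, 20 min preincubation at room temperature; 10 µM final Cbz-Ala-Ala-Asn-AMC, 20 min; IC50 from RFU/min vs concentration.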

Activity [1] | Ratio [2] [M⁻¹ s⁻¹] | Ratio [3] [M⁻¹ s⁻¹] | Activity [4] | Activity [5] | IC50 [6] [nM] | Activity [3] | Compound
inactive | 2 | < 1 | inactive | inactive | 10 | – | C[C@H](NC(=O)OCc1ccccc1)C(=O)N[C@@H](C)C(=O)NN(CC(N)=O)C(=O)/C=C/C(=O)N(Cc1ccccc1)Cc1ccccc1
inactive | 1 | – | inactive | inactive | 0.55 | inactive | C[C@H](NC(=O)OCc1ccccc1)C(=O)N[C@@H](C)C(=O)NN(CC(N)=O)C(=O)/C=C/C(=O)N(C)Cc1ccccc1
inactive | 6 | – | inactive | inactive | < 1 | inactive | C[C@H](NC(=O)OCc1ccccc1)C(=O)N[C@@H](C)C(=O)NN(CC(N)=O)C(=O)/C=C/C(=O)N(C)Cc1cccc2ccccc12
inactive | 6 | – | inactive | inactive | 4.5 | inactive | CCOC(=O)/C=C/C(=O)N(CC(N)=O)NC(=O)[C@H](C)NC(=O)[C@H](C)NC(=O)OCc1ccccc1
